Calls of active or inactive are those of the source. The calls are words filed in the database; no cut-off is given here.
Legend:
GTPase KRas [1] = molecular target: GTPase KRas (Homo sapiens, UniProt P01116, G12V); assay: Binding affinity to KRAS G12V mutant (unknown origin) assessed as dissociation constant by HSQC NMR spectroscopy analysis
How it was run: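 KD was fitted from chemical shift perturbations and reported as mean ± SD. Reported as <10 μM when shifts were near saturation at the first point, >2000 μM when dose-responsive but unfittable, and >10,000 μM when there were no shifts at 500 μM.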

NCI-H358 [2] = assay: Antiproliferative activity against human NCI-H358 cells harboring KRAS G12C mutant incubated for 3 days by celltiter glo luminescent assay; assay type: functional, cell-based; conditions: NCI-H358, 72 h
[3] = Toxicity in NOG mouse assessed as change in body weight at 40 to 80 mg/kg, ip; assay type: organism-based; conditions: in vivo, dose 40-80 mg/kg
How it was run: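 Female NOG mice with subcutaneous NCI-H358 xenografts, randomized at mean 160 mm3 into groups of n = 8. Dosed ip 40 mg/kg once weekly or 40 mg/kg on 2 consecutive days weekly, in 25% HP-γ-CD at 10 mL/kg, with a vehicle control group. Body weight recorded daily.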

NCI-H358 [4] = assay: Antitumor activity against human NCI-H358 cells xenografted in NOG mouse model assessed as induction of apoptosis at 40 mg/kg, ip administered for 3 days and measured at 6 hrs post last dose; assay type: functional, organism-based; conditions: time 3.0 day
How it was run: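 Female NOG mice, 7–8 weeks old, bearing subcutaneous NCI-H358 tumors (5 million cells in Matrigel, right flank), randomized at mean 180 mm3, n = 5 per group and time point. […] Tumors frozen 6 h after last dose; cleaved caspase 3 measured in tumor lysates.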

cells = conditions: Homo sapiens, GP2d, 120 h
LS-513 = assay: cells; conditions: Homo sapiens, LS-513, 120 h
GTPase KRas [5] = molecular target: GTPase KRas (Homo sapiens, UniProt P01116, G12D); assay: Binding affinity to KRAS G12D mutant (unknown origin) assessed as dissociation constant by HSQC NMR spectroscopy analysis
GTPase KRas (Homo sapiens, UniProt P01116, G12D), sequence (P01116 whole entry G12D): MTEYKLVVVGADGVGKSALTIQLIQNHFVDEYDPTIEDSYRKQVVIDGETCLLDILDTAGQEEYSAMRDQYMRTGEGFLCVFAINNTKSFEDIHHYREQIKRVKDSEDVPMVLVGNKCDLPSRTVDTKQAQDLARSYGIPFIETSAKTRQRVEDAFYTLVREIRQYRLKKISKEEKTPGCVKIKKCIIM

[6] = Binding affinity to KRAS G12V/S39C-BIT mutant (unknown origin) assessed as dissociation constant by HSQC NMR spectroscopy analysis; parameters: species or system Homo sapiens
GTPase KRas [7] = molecular target: GTPase KRas (Homo sapiens, UniProt P01116, G12C)
GTPase KRas (Homo sapiens, UniProt P01116, G12C), sequence (P01116 whole entry G12C): as the sequence (P01116 whole entry G12D) above, with D12C counted along it

SOS1-KRAS = SOS1-KRAS (Homo sapiens, UniProt P01116, G12C)
SOS1-KRAS, sequence (P01116 whole entry G12C, looked up): as the sequence (P01116 whole entry G12D) above, with D12C counted along it

[8] = test system: GTPase KRas (Homo sapiens), P01116 [G12C]
GTPase KRas (Homo sapiens), P01116 [G12C], sequence (P01116 whole entry G12C): as the sequence (P01116 whole entry G12D) above, with D12C counted along it

NCI-H358 [9] = assay: Antiproliferative activity against human NCI-H358; assay type: functional, cell-based

GTPase KRas (Homo sapiens, UniProt P01116, G12V), sequence (P01116 whole entry G12V): as the sequence (P01116 whole entry G12D) above, with D12V counted along it

Structure (SMILES) | Kd (GTPase KRas [1]) [µM] | Kd [6] [µM] | other results
N#Cc1c(N)sc2c1C(C(=O)Nc1ccccc1)CCC2 (stereo not given) | 1270 | – | –
CC1(C(=O)Nc2ccccc2)CCCc2sc(N)c(C#N)c21 (stereo not given) | 1180 | – | –
C=CC(=O)N1CCN(c2cc(-c3noc([C@@]4(C)CCCc5sc(N)c(C#N)c54)n3)nc(N3CCN(C)C[C@@H]3C)c2)CC1 | – | – | EC50 (NCI-H358 [2]): 0.026 µM; Activity [3]: Toxic; Activity (NCI-H358 [4]): Active; EC50 (cells): > 4 µM; EC50 (LS-513): > 4 µM
C[C@]1(c2nc(-c3ccc(N)cc3)no2)CCCc2sc(N)c(C#N)c21 | < 10 | – | Kd (GTPase KRas [5]): > 2000 µM
N#Cc1c(N)sc2ccccc12 | – | 297 | –
C=CC(=O)N1CCN(c2cccc(-c3noc([C@@]4(C)CCCc5sc(N)c(C#N)c54)n3)c2)CC1 | – | – | Ki (GTPase KRas [7]): 7.5 µM; IC50 (SOS1-KRAS): 3.29 µM; Kinact [8]: 0.3 h⁻¹
CN(C)c1cccc2cccc(Cl)c12 | – | > 10000 | –
COC(=O)c1c(N)sc2c1CCCC2 | – | > 10000 | –
C=CC(=O)Nc1ccc(-c2noc([C@@]3(C)CCCc4sc(N)c(C#N)c43)n2)cc1 | – | – | Ki (GTPase KRas [7]): 24.1 µM; IC50 (SOS1-KRAS): > 10 µM; Kinact [8]: 0.7 h⁻¹
CCc1c(C)sc(N)c1C#N | – | 143 | –
Nc1nc2c(C(F)(F)F)cccc2s1 | – | 1220 | –
CC1CCCc2sc(N)c(C#N)c21 (stereo not given) | – | 21 | –
CC1(C)CCCc2sc(N)c(C#N)c21 | 15 | < 10 | –
Cc1noc(C2(C)CCCc3sc(N)c(C#N)c32)n1 (stereo not given) | 20 | – | –
C[C@]1(c2nc(-c3cccc(N)c3)no2)CCCc2sc(N)c(C#N)c21 | < 10 | – | Kd (GTPase KRas [5]): > 2000 µM
C=CC(=O)N1CCN(c2nc(=O)n(-c3c(C)ccnc3C(C)C)c3nc(-c4c(O)cccc4F)c(F)cc23)[C@@H](C)C1 [SOTORASIB] | – | – | EC50 (NCI-H358 [2]): 0.0064 µM; EC50 (NCI-H358 [9]): 0.006 µM
N#Cc1c(N)sc2c1CCCC2 | – | 116 | –
N#Cc1ccsc1N | – | > 10000 | –
C=CC(=O)Nc1cccc(-c2noc([C@@]3(C)CCCc4sc(N)c(C#N)c43)n2)c1 | – | – | Ki (GTPase KRas [7]): 8.6 µM; IC50 (SOS1-KRAS): > 10 µM; Kinact [8]: 1.1 h⁻¹
CNC(=O)C1(C)CCCc2sc(N)c(C#N)c21 (stereo not given) | > 2000 | – | –
CC1(C(=O)O)CCCc2sc(N)c(C#N)c21 (stereo not given) | 1160 | – | –
N#Cc1c(N)sc2c1CCC2 | – | 193 | –
N#Cc1csc2c1CCCC2 | – | > 2000 | –
Oc1cccc(F)c1-c1ncccc1F | – | > 10000 | –
Nc1nc2c(s1)CCCC2 | – | 715 | –
N#Cc1c(N)sc2c1CCCCC2 | – | 162 | –
